Experimental data taken from PubChem BioAssay.
Activity calls are given as the source filed them.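 How the source made its calls, unless noted: active means viability at or below 10% of carrier control in both of two separate runs; inconclusive means viability at or below 10% in only one of the two runs; inactive means the rest.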

Experiments:
[1] = reducers of endogenous Her2 protein level, primary screen, SKBR3 breast tumor cells, AlphaScreen, ATP viability (AID 461;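 active means Her2 level under about 52% in both replicate screens, with viability over 70% of control, limit read from the data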;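 on Her2 level: lower value means less Her2 protein in the cells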;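 on viability: percent of carrier control wells set as 100% viability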); conditions: 18-24 h, measured here: SKBR3 viability, ATP luminescence, at 10 µM
[2] = target: Receptor tyrosine-protein kinase erbB-2 (Homo sapiens) (UniProt P04626); experiment: as above; conditions: 18-24 h, at 10 µM, stronger effect = lower value
[3] = SK-BR-3 cell growth inhibitors, pilot screen, 24 h, human (AID 572); conditions: SK-BR-3 viability, CellTiter-Glo luminescence, at 10 µM, stronger effect = lower value;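 further: compound exposure lasted between 18 and 24 h rather than exactly 24 h; 100% = carrier-treated control wells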
[4] = HUVEC growth inhibition – cell-based, human, primary screen (AID 575;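 active means viability at or below 30% in both replicate assays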;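 further: 100% = median of untreated cell wells with 0.1% DMSO on each plate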); conditions: HUVEC proliferation, CellTiter-Glo luminescence, 72 h; at 10 µM; stronger effect = lower value
In short: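 Test system – primary HUVEC, no more than 12 passages · Dosing – one dose, 10 µM final, 0.1% DMSO · Times – 72 h treatment at 37 °C · Measured by – ATP-based CellTiter-Glo luminescent read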

[5] = growth inhibitors of H69AR lung tumor, primary screen, human, duplicate replicates (AID 580;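 active means viability at or under a set limit in both replicates, limit being median viability minus 3 SD, cut at about 48% in these data, passing the limit was not always enough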;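 further: 100% = mean luminescence of untreated wells and 0% = no signal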); conditions: H69AR lung tumor cells viability, ATP luminescence, 72 h; at 10 µM; stronger effect = lower value
[6] = reversal of MRP1-mediated doxorubicin resistance, pilot screen, H69AR cells, doxorubicin co-treatment (AID 601;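 active means viability loss from added drug above about 55%, and viability with drug at most 40%, in both replicates, limit read from the data, passing the limit was not always enough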); conditions: CellTiter-Glo, 72 h, at 10 µM; for differential viability (reversal): stronger effect = higher value
[7] = 384-well plate pilot, post-Golgi transport modulator project, inhibition of yeast transport mutant growth (AID 636; in the data active means inhibition above about 31%); conditions: absorbance 615 nm, about 18 h, stronger effect = higher value
[8] = growth suppression of yeast trafficking mutant, preliminary HTS, modulators of trafficking downstream of Golgi apparatus project, 1536-format plate, OD 615 nm (AID 637; in the data active means inhibition above about 30%); conditions: yeast transport mutant growth, absorbance 615 nm, 18 h; stronger effect = higher value
[9] = H69AR cells + 2 uM doxorubicin, measured here: viability with 2 uM doxorubicin, stronger effect = lower value
[10] = H69AR cells, compound alone cytotoxicity

Chain of Receptor tyrosine-protein kinase erbB-2 (Homo sapiens) (P04626 whole entry, looked up): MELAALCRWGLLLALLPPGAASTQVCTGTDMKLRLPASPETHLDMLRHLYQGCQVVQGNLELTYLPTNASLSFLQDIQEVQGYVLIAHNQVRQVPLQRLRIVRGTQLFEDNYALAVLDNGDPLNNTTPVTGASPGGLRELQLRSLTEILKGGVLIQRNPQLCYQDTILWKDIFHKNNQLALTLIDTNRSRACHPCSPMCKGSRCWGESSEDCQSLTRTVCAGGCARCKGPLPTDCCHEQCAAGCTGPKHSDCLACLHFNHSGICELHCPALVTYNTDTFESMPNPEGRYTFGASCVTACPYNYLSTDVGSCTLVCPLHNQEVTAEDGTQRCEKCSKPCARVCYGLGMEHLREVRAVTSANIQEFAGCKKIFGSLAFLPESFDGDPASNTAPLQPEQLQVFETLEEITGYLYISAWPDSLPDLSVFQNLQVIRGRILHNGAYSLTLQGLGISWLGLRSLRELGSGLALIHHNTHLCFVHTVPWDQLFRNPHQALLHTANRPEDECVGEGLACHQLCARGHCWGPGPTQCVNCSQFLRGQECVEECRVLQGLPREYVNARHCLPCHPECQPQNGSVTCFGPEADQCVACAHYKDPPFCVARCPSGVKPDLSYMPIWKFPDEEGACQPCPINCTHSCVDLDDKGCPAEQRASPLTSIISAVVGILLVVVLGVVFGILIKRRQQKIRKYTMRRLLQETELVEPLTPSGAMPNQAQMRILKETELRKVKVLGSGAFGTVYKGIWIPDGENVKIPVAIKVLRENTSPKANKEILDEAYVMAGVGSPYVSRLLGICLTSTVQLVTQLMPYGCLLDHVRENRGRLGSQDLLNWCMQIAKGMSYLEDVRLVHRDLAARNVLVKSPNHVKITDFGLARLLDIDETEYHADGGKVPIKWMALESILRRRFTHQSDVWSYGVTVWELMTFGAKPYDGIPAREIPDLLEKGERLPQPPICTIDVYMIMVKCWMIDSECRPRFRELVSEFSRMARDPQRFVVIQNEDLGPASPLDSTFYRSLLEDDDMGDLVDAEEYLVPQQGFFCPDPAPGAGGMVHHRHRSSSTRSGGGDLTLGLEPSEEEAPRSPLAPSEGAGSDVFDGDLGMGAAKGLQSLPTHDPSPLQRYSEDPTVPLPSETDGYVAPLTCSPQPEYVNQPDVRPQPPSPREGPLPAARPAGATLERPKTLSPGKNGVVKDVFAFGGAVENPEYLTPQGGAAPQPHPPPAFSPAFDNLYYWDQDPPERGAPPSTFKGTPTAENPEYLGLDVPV

| SMILES | viability [1] [%] | Her2 level [2] | viability [3] | viability [4] | viability [5] | differential viability (reversal) ([6]; H69AR cells + 2 uM doxorubicin) | viability [6, 9] [%] | viability [6, 10] [%] | inhibition [7] | inhibition [8] |
| --- | --- | --- | --- | --- | --- | --- | --- | --- | --- | --- |
| CC(C)N(C(=O)CSc1nnc(NC(=O)C2CCC2)s1)C(C)C | 82.5 | 90.5% (inactive) | 82.5% (inactive) | 90.4% (inactive) | 92.9% (inactive) | 3.82% (inactive) | 89 | 92.9 | -1.47% (inactive) | -2.42% (inactive) |
| Cc1nnc2n(Cc3ccccc3)c(=O)c3c4c(sc3n12)COC(C(C)C)C4 (stereo not given) | 124 | 69% (inactive) | 124% (inactive) | 82.5% (inactive) | 76.2% (inactive) | 17% (inactive) | 59.2 | 76.2 | -7.6% (inactive) | 11.9% (inactive) |
| CCOC(=O)c1cccc(NC(=O)Cn2cnc3c2c(=O)n(C)c(=O)n3C)c1 | 104 | 91.5% (inactive) | 104% (inactive) | 102% (inactive) | 91.2% (inactive) | -6.33% (inactive) | 97.5 | 91.2 | -2.97% (inactive) | -9.33% (inactive) |
| O=C(CSc1nc2ncccc2[nH]1)Nc1ccc2c(c1)OCCO2 | 108 | 118% (inactive) | 108% (inactive) | 85.6% (inactive) | 82% (inactive) | -0.395% (inactive) | 82.4 | 82 | -2.86% (inactive) | -0.82% (inactive) |
| CN(C)S(=O)(=O)N1CCN(C(=O)N(c2ccccc2)c2ccccc2)CC1 | 81.5 | 154% (inactive) | 81.5% (inactive) | 99.4% (inactive) | 97.5% (inactive) | -4.56% (inactive) | 102 | 97.5 | 1.28% (inactive) | 12.7% (inactive) |
| C=CCn1c(SCC2=C(C(=O)OCC)C(C)NC(=O)N2)nnc1C1CCCCC1 (stereo not given) | 100 | 105% (inactive) | 100% (inactive) | 83.6% (inactive) | 91.5% (inactive) | -4.74% (inactive) | 96.2 | 91.5 | -5.06% (inactive) | -0.98% (inactive) |
| Nc1c(Sc2ccccc2)c(=O)[nH]c(=O)n1Cc1ccccc1 | 90.5 | 104% (inactive) | 90.5% (inactive) | 109% (inactive) | 102% (inactive) | 8.38% (inactive) | 93.2 | 102 | -5.14% (inactive) | -6% (inactive) |
| C/C(=N\O)C(=O)NCCCNCCCN(C)C | 104 | 94.5% (inactive) | 104% (inactive) | 117% (inactive) | 98.2% (inactive) | -3.41% (inactive) | 102 | 98.2 | -6.16% (inactive) | 0.48% (inactive) |
| Cc1ccc(S(=O)(=O)NCCN2CCOCC2)cc1C | 88.5 | 93% (inactive) | 88.5% (inactive) | 91.7% (inactive) | 86.1% (inactive) | -5.21% (inactive) | 91.3 | 86.1 | -0.52% (inactive) | -1.11% (inactive) |
| COc1ccc(NC(=O)CC2Oc3ccccc3NC2=O)cc1 (stereo not given) | 87.5 | 90% (inactive) | 87.5% (inactive) | 96.2% (inactive) | 97.6% (inactive) | 0.535% (inactive) | 97.1 | 97.6 | 0.27% (inactive) | -4.75% (inactive) |
| O=c1[nH]cnc2c1nc(SCc1ccccc1)n2C1OC(CO)C(O)C1O (stereo not given) | 94.5 | 88% (inactive) | 94.5% (inactive) | 92.4% (inactive) | 101% (inactive) | 8.52% (inactive) | 92.2 | 101 | -5.54% (inactive) | 4.6% (inactive) |
| CC(=O)Nc1ccc(S(=O)(=O)N2CCC(c3nc4ccccc4[nH]3)CC2)cc1 | 93 | 81.5% (inactive) | 93% (inactive) | 78.9% (inactive) | 93.6% (inactive) | 9.73% (inactive) | 83.9 | 93.6 | -3.78% (inactive) | 0% (inactive) |
| CCOc1cccc(OCCOCCN2CCCC2)c1 | 107 | 89% (inactive) | 107% (inactive) | 91.3% (inactive) | 89.4% (inactive) | -1.11% (inactive) | 90.5 | 89.4 | -6.22% (inactive) | -3.17% (inactive) |
| COc1ccc(Cn2nnnc2C(c2cc3cc(C)cc(C)c3[nH]c2=O)N2CCOCC2)cc1 (stereo not given) | 108 | 94.5% (inactive) | 108% (inactive) | 117% (inactive) | 99.4% (inactive) | 11.9% (inactive) | 87.4 | 99.4 | -7.47% (inactive) | 0.32% (inactive) |
| CCCCCOC(=O)C1=C(C)N(C)C(=O)NC1c1cc(Br)c(O)c(OC)c1 (stereo not given) | 114 | 106% (inactive) | 114% (inactive) | 72.7% (inactive) | 83.2% (inactive) | -3.32% (inactive) | 86.5 | 83.2 | -7.14% (inactive) | -7.62% (inactive) |
| CC(=O)Nc1c2c(nn1-c1ccc(C)cc1C)CSC2 | 109 | 113% (inactive) | 109% (inactive) | 101% (inactive) | 90.7% (inactive) | -2.51% (inactive) | 93.2 | 90.7 | -1.17% (inactive) | -2.54% (inactive) |

| SMILES | viability [1] [%] | Her2 level [2] | viability [3] | viability [4] | viability [5] | differential viability (reversal) ([6]; H69AR cells + 2 uM doxorubicin) | viability [6, 9] [%] | viability [6, 10] [%] | inhibition [7] | inhibition [8] |
| --- | --- | --- | --- | --- | --- | --- | --- | --- | --- | --- |
| O=c1c2nnn(Cc3ccccc3)c2ncn1-c1ccccc1 | 103 | 90.5% (inactive) | 103% (inactive) | 111% (inactive) | 108% (inactive) | 5.12% (inactive) | 103 | 108 | -6.27% (inactive) | 4.1% (inactive) |
| Cc1noc(C)c1S(=O)(=O)NCCN1CCN(c2ccccc2)CC1 | 96 | 98.5% (inactive) | 96% (inactive) | 96.4% (inactive) | 96.1% (inactive) | 3.43% (inactive) | 92.7 | 96.1 | -0.79% (inactive) | -0.79% (inactive) |
| Cc1nc(NC2=NCN(CC3CCCO3)CN2)nc2ccccc12 (stereo not given) | 98.5 | 83% (inactive) | 98.5% (inactive) | 86.2% (inactive) | 85.1% (inactive) | -13.8% (inactive) | 98.9 | 85.1 | -5.07% (inactive) | -3.81% (inactive) |
| CCOc1ccc2cc(C#N)c(SCC(=O)N3CCOCC3)nc2c1 | 109 | 81.5% (inactive) | 109% (inactive) | 87.1% (inactive) | 74.6% (inactive) | 31.8% (inactive) | 42.8 | 74.6 | -6.8% (inactive) | 1.94% (inactive) |
| NC(=O)CCS(=O)(=O)CCN1CCCCC1 | 93.5 | 86% (inactive) | 93.5% (inactive) | 102% (inactive) | 93.2% (inactive) | -0.51% (inactive) | 93.7 | 93.2 | -0.13% (inactive) | -2.95% (inactive) |
| OCCNc1nc2ccc(Cl)cc2[nH]1 | 84 | 100% (inactive) | 84% (inactive) | 108% (inactive) | 107% (inactive) | 9.03% (inactive) | 97.9 | 107 | -6.89% (inactive) | 5.08% (inactive) |
| CCN(C(=O)c1cc(Cl)ccc1OC)C1CCCCC1 | 86.5 | 104% (inactive) | 86.5% (inactive) | 101% (inactive) | 83.8% (inactive) | -10.6% (inactive) | 94.4 | 83.8 | -2.86% (inactive) | -2.5% (inactive) |
| COc1ccc(N2CCN(C(=O)CSc3nnc4n3C(C)(C)Cc3ccccc3-4)CC2)cc1 | 96 | 100% (inactive) | 96% (inactive) | 84.3% (inactive) | 88.7% (inactive) | -4.46% (inactive) | 93.1 | 88.7 | -5.79% (inactive) | -1.61% (inactive) |
| CCn1c(=O)n(CC(=O)Nc2cc(OC)ccc2OC)c(=O)c2ccccc21 | 110 | 77% (inactive) | 110% (inactive) | 86% (inactive) | 87.4% (inactive) | 17.7% (inactive) | 69.7 | 87.4 | -0.66% (inactive) | -0.32% (inactive) |
| O=C(OCC(=O)N1CCC(Cc2ccccc2)CC1)c1ccc[nH]c1=O | 80.5 | 102% (inactive) | 80.5% (inactive) | 117% (inactive) | 92.6% (inactive) | 2.25% (inactive) | 90.4 | 92.6 | 0.13% (inactive) | -12.3% (inactive) |
| CCOc1ccc(NC(=O)C2CC(=O)N(C(C)C)C2)cc1 (stereo not given) | 103 | 82% (inactive) | 103% (inactive) | 114% (inactive) | 99.7% (inactive) | 7% (inactive) | 92.7 | 99.7 | -2% (inactive) | 0.49% (inactive) |
| COc1ccc(C2/C(=C(/O)c3cnn(-c4ccccc4)c3C)C(=O)C(=O)N2CCN(C)C)cc1OC (stereo not given) | 109 | 86% (inactive) | 109% (inactive) | 102% (inactive) | 101% (inactive) | 1.86% (inactive) | 98.7 | 101 | -1.62% (inactive) | -2.54% (inactive) |
| COCCn1c(SCC(=O)Nc2nnc(C)s2)nnc1-c1c[nH]c2ccccc12 | 104 | 84% (inactive) | 104% (inactive) | 111% (inactive) | 103% (inactive) | 14.8% (inactive) | 88.6 | 103 | -1.71% (inactive) | -6% (inactive) |
| COc1cc(OC)cc(C(=O)NCc2n[nH]c(=S)n2-c2ccccc2OC)c1 | 97 | 88% (inactive) | 97% (inactive) | 109% (inactive) | 89.4% (inactive) | 0.11% (inactive) | 89.3 | 89.4 | -7.16% (inactive) | -1.33% (inactive) |
| Cc1cccc(NC(=O)c2cc3n(n2)C(C(F)(F)F)CC(c2ccc4c(c2)OCO4)N3)c1 (stereo not given) | 113 | 68.5% (inactive) | 113% (inactive) | 56.9% (inactive) | 73.9% (inactive) | -6.35% (inactive) | 80.2 | 73.9 | -0.53% (inactive) | 1.61% (inactive) |
| Cc1ccc(-c2noc(C3CCCN(C(=O)c4ccccc4)C3)n2)o1 (stereo not given) | 86 | 95% (inactive) | 86% (inactive) | 94.8% (inactive) | 95.1% (inactive) | 4.09% (inactive) | 91 | 95.1 | -5.66% (inactive) | 0.33% (inactive) |
